According to ChEMBL document CHEMBL1155506 (J Med Chem, 2010):

Assays:
[1] = target: 5-hydroxytryptamine receptor 2A (Homo sapiens, UniProt P28223); test: Displacement of [125I]DOI from human recombinant 5HT2A receptor expressed in HEK293 cells by scintillation counting; format: cell-based
Outline: (§1)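 Crude plasma membranes from HEK293 cells stably expressing the human receptor (5–25 μg protein), in 20 mM HEPES pH 7.4 with 10 mM MgCl2. Incubated with 0.5 nM [125I]DOI and test compound (1 pM–10 μM) for 1 h at room temperature; nonspecific binding defined with 10 μM cold DOI. Filtered, washed with ice-cold Tris buffer and scintillation counted in triplicate.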

[2] = target: T1, 5-hydroxytryptamine receptor 2C (Homo sapiens, UniProt P28335); test: Displacement of [125I]DOI from human recombinant 5HT2C receptor expressed in HEK293 cells by scintillation counting; format: cell-based; outline: as §1
T1 sequence (P28335 whole entry): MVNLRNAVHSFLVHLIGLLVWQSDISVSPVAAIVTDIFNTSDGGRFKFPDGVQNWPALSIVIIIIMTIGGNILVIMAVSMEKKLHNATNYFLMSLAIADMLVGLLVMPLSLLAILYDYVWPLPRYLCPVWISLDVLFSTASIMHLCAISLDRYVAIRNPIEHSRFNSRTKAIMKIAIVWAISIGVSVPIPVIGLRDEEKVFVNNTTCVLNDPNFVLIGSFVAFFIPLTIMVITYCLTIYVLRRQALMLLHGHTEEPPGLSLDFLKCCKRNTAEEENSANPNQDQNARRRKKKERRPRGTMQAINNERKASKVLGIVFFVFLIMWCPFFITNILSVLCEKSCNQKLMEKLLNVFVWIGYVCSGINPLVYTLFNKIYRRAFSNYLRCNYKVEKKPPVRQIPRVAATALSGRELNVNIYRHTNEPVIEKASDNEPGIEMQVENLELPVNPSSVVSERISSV

[3] = Antiplatelet activity in human platelet rich plasma assessed as inhibition of ADP-induced aggregation preincubated for 1 min before 5-HT and ADP challenge measured after 3 mins by turbidimetry
[4] = target: T2, hERG (KCNH2) (Homo sapiens, UniProt Q12809); test: Inhibition of human ERG at 3 uM by patch clamp assay
[5] = Half life in Sprague-Dawley rat at 10 mg/kg, po by HPLC/MS/MS analysis; format: ADME, organism-based; parameters: dose 10 mg/kg, route oral; conditions: in vivo
Outline: (§2)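 Male rats fasted overnight before oral dosing; 10 mg/kg po and 2 mg/kg iv in 80% PEG400/20% phosphate buffered saline. Jugular vein blood was sampled at 0.25–21 h over 24 h, and heparin plasma was assayed by HPLC/MS/MS (MRM, positive electrospray, internal standard; LLOQ 1 ng/mL, ULOQ 2000 ng/mL). %F is taken relative to the 2 mg/kg iv dose. Mean of n = 3 animals.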

[6] = target: T2, hERG (KCNH2); test: Inhibition of human ERG at 1 uM by patch clamp assay
[7] = Volume of distribution at steady state in Sprague-Dawley rat at 2 mg/kg, iv after 24 hrs by HPLC/MS/MS analysis; format: ADME, organism-based; parameters: dose 2 mg/kg, route intravenous; conditions: in vivo, read-out: Vdss; outline: as §2
[8] = Bioavailability in Sprague-Dawley rat at 2 mg/kg, iv after 24 hrs by HPLC/MS/MS analysis; format: ADME, organism-based; conditions: in vivo; outline: as §2
[9] = AUC (0 to last) in Sprague-Dawley rat at 10 mg/kg, po after 24 hrs by HPLC/MS/MS analysis; format: ADME, organism-based; parameters: time 0 - last, dose 10 mg/kg, route oral; conditions: plasma; outline: as §2
[10] = Cmax in Sprague-Dawley rat at 10 mg/kg, po after 24 hrs by HPLC/MS/MS assay; format: ADME, organism-based; parameters: dose 10 mg/kg, route oral; conditions: in vivo; outline: as §2
[11] = Total clearance in Sprague-Dawley rat at 2 mg/kg, iv after 24 hrs by HPLC/MS/MS analysis; format: ADME, organism-based; parameters: dose 2 mg/kg, route intravenous; conditions: in vivo; outline: as §2

T2 sequence (Q12809 whole entry): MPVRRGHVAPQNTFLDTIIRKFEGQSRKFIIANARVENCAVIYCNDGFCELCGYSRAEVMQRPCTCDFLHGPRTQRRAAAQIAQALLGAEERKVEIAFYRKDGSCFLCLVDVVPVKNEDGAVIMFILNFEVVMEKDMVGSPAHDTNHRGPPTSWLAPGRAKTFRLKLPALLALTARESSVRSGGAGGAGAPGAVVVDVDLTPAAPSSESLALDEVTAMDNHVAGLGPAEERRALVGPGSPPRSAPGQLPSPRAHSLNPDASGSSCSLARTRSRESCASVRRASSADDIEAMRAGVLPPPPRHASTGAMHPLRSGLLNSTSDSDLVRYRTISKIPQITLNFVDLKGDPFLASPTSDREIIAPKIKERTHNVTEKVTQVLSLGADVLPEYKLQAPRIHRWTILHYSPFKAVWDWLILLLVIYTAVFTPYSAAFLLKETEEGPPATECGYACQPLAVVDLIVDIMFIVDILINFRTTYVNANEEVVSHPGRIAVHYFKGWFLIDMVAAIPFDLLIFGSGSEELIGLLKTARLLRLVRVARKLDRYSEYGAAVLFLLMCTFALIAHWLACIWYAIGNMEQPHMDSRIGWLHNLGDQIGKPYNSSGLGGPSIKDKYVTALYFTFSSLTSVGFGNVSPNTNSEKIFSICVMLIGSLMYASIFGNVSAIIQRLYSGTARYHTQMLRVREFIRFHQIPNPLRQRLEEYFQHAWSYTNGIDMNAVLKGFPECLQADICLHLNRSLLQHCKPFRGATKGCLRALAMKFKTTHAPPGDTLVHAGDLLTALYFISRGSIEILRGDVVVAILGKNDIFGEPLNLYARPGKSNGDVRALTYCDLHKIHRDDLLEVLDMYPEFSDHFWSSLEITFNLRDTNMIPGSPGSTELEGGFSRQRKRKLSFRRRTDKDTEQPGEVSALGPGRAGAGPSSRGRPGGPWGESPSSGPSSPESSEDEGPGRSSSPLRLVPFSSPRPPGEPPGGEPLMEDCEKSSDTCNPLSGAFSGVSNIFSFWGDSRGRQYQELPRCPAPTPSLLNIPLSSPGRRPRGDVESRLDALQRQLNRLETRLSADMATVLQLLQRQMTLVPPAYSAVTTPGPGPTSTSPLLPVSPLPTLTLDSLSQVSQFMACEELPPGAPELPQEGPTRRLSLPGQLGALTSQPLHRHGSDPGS
Sequence of 5-hydroxytryptamine receptor 2A (P28223 whole entry): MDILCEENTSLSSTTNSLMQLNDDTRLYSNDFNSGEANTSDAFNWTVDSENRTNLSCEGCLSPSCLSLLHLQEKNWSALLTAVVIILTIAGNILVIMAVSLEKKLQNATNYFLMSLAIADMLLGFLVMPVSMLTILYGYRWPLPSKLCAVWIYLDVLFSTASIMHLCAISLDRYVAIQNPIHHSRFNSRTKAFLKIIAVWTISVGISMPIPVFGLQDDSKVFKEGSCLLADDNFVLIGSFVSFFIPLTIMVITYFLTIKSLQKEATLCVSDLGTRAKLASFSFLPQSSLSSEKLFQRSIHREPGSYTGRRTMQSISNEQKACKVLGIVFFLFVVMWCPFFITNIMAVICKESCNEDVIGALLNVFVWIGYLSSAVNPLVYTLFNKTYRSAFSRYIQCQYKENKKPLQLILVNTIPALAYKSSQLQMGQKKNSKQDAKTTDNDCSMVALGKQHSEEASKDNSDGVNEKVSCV

SMILES | Ki [1] [nM] | Ki [2] [nM] | IC50 [3] [nM] | inhibition at 3 µM [4] [%] | half-life [5] [h] | inhibition at 1 µM [6] [%] | Vd [7] [L/kg] | bioavailability [8] [%] | AUC(0-t) at 24 h [9] [ng·h/mL] | Cmax [10] [ng/mL] | clearance [11] [mL/min/kg]
Cn1nccc1-c1cc(NC(=O)c2cccc(C(F)(F)F)c2)ccc1OCCN1CCNC(=O)C1 | 287 | > 10000 | – | – | – | – | – | – | – | – | –
CC(=O)N1CCN(CCOc2ccc(NC(=O)c3cccc(F)c3)cc2-c2ccnn2C)CC1 | 15 | > 10000 | 40 | – | – | – | – | – | – | – | –
CC(=O)N1CCN(CCOc2ccc(NC(=O)c3cccc(C(F)(F)F)c3)cc2-c2ccnn2C)CC1 | 4.3 | 5610 | 145 | 75 | – | – | – | – | – | – | –
CC(=O)N1CCN(CCOc2ccc(NC(=O)c3cccc(F)c3)cc2-c2c(Cl)cnn2C)CC1 | 2.2 | 8600 | 70 | 43 | – | – | – | – | – | – | –
Cn1nccc1-c1cc(NC(=O)c2ccc(C(F)(F)F)cc2)ccc1OCCN1CCCC1 | 1.9 | 225 | 2 | – | 2.8 | 66 | 5.4 | 43 | 3830 | 453 | 18.3
COc1cccc(C(=O)Nc2ccc(OCCN)c(-c3ccnn3C)c2)c1 | 2.2 | 2350 | 6.9 | 22 | – | – | – | – | – | – | –
Cn1nccc1-c1cc(NC(=O)c2cccc(F)c2)ccc1OCCN1CCOCC1 | 5.1 | > 10000 | 86 | 43 | – | – | – | – | – | – | –
COc1cccc(C(=O)Nc2ccc(OCCNCCO)c(-c3ccnn3C)c2)c1 | 1.8 | 5870 | 5.8 | 36 | – | – | – | – | – | – | –
Cn1nccc1-c1cc(NC(=O)c2cccc(C(F)(F)F)c2)ccc1OCCN1CCC(F)(F)C1 | 12 | 9250 | 189 | 50 | – | – | – | – | – | – | –
COc1cccc(C(=O)Nc2ccc(OCCN3CCN(C(N)=O)CC3)c(-c3ccnn3C)c2)c1 | 5.1 | 5890 | 57 | 17 | – | – | – | – | – | – | –
Cn1nccc1-c1cc(NC(=O)c2ccc(F)c(F)c2)ccc1OCCN1CCOCC1 | 4.1 | > 10000 | 29 | 56 | – | – | – | – | – | – | –
